The values that follow come from ChEMBL document CHEMBL4033642, “Design and synthesis of neolamellarin a derivatives targeting heat shock protein 90” (Eur J Med Chem, 2017).

The structures appear in SMILES notation.

Assay [1] deals with NCI-H1299. As to the kind of experiment: Antiproliferative activity against human H1299 cells after 48 hrs by resazurin dye-based fluorescence assay. It counts as functional, cell-based. The following applies: NCI-H1299, 48 h. The procedure, abridged:
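H1299 non-small-cell lung cells, kept subconfluent, passages 3–30, seeded 2000 cells/well; after 24 h exposed to serial concentrations in serum complete medium, 0.1% DMSO final, for 48 h. Resazurin then added, 16 h at 37 °C; fluorescence read at 544 nm excitation/595 nm emission, proportional to viable cells. IC50 from three repeats.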
A general note: The colour change of resazurin is a common sign of viable cells or microbes.

In assay [2] the test system is NCI-H1299. Briefly: Induction of apoptosis in human H1299 cells assessed as increase in cleaved PARP levels after 72 hrs by Western blot analysis. Format: functional, cell-based. The essentials: (§1)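 H1299 cells seeded in 15 cm dishes at 8 × 10⁴ cells/mL, 24 h, then treated at 7.5 and 15 µM for 72 h at 37 °C; DMSO-only controls. Lysed on ice 30 min, cleared at 10000 × g, protein by BCA. 25–100 µg run on 10% or 12% SDS-PAGE, blotted to nitrocellulose. Probed with antibodies to CDK2, EGFR, p-EGFR (Tyr1068), AKT, p-AKT, cleaved PARP; β-actin loading control; chemiluminescence; three repeats.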

Assay [3] has as its target T1, Heat shock protein HSP 90-alpha (Homo sapiens, UniProt P07900). As to the kind of experiment: Inhibition of HSP90alpha in human H1299 cells assessed as decrease in EGFR levels after 72 hrs by Western blot analysis. It counts as cell-based. The essentials:
as §1

The target of assay [4] is T1, Heat shock protein HSP 90-alpha. As to the kind of experiment: Inhibition of HSP90alpha in human H1299 cells assessed as decrease in AKT levels after 72 hrs by Western blot analysis. It counts as cell-based. The essentials:
as §1
On the technique in general: A western blot detects proteins with antibodies after separation by electrophoresis.

Assay [5] relates to NCI-H1299. Briefly: Antiproliferative activity against human H1299 cells assessed as inhibition of cell viability after […] by resazurin dye-based fluorescence assay. Format: functional. The essentials: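 H1299 cells, 2000/well, seeded 24 h, then exposed to serial compound concentrations in serum-containing complete medium for 48 h (DMSO vehicle, 0.1% final). Resazurin (2 mg/mL stock) added, 16 h at 37 °C. Fluorescence read at 544 nm ex / 595 nm em; RFU taken as proportional to living cells.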

Assay [6] has as its target T1, Heat shock protein HSP 90-alpha. Briefly: Inhibition of HSP90alpha in human H1299 cells assessed as decrease in phosphorylation of EGFR after 72 hrs by Western blot analysis. Format: cell-based. The procedure, abridged:
as §1

Assay [7] concerns NCI-H1299. Briefly: Induction of apoptosis in human H1299 cells assessed as inhibition of expression of CDK2 after 72 hrs by Western blot analysis. It counts as functional, cell-based. The essentials: as §1
The target of assay [8] is T1, Heat shock protein HSP 90-alpha. Briefly: Inhibition of FITC-GA binding to N-terminal domain of HSP90alpha (unknown origin) after 5 hrs by fluorescence polarization assay. (In general: Fluorescence polarisation rises when a labelled molecule tumbles more slowly, as on binding a larger partner.)
Assay [9] has the same target. As to the kind of experiment: Inhibition of HSP90alpha in human H1299 cells assessed as decrease in phosphorylation of AKT after 72 hrs by Western blot analysis. Format: cell-based. The essentials:
as §1

Broadly, the IC50 is the midpoint of a concentration-inhibition curve. In the assay on NCI-H1299 [1], `COc1cccc(Cn2cc(-c3ccc(O)cc3)c(-c3ccc(O)cc3)c2)c1` displayed a half-maximal inhibitory concentration (IC50) of 25.3 µM.
Still for that read-out and setting: the value for `COc1ccc(Cn2cc(-c3ccc(O)cc3)c(-c3ccc(O)cc3)c2)c(OC)c1` was 31.6 µM.
On to `COc1ccc(Cn2cc(-c3ccc(O)c(O)c3)c(-c3ccc(O)c(O)c3)c2)cc1OC`, for which the Activity result in the assay with NCI-H1299 [2] is “Dose-dependent effect”. Also, the inhibition result (in assay [3]; in assay [4]; with NCI-H1299 [5]; in [6]; in the assay on NCI-H1299 [7]; in assay [9]) was “Dose-dependent effect” each time. Further, the concentration for half-maximal inhibition (IC50) was determined as 0.374 µM in assay [8] and 10.5 µM with NCI-H1299 [1].
With `COc1ccc(-c2cn(Cc3ccccc3O)cc2-c2ccc(OC)cc2)cc1`, the IC50 with NCI-H1299 [1] is 20.8 µM.
With `COc1ccc(Cn2cc(-c3ccc(O)c(O)c3)c(-c3ccc(O)c(O)c3)c2)cc1`, the Activity result in the assay with NCI-H1299 [2] was “Dose-dependent effect”. In addition, the inhibition result (in assay [3]; in [4]; with NCI-H1299 [5]; in assay [6]; with NCI-H1299 [7]; in assay [9]) was “Dose-dependent effect” throughout. Besides, the IC50 in [8] came to 0.752 µM; in the assay on NCI-H1299 [1] it was 8.3 µM.
Take `COc1ccc(-c2cn(Cc3ccc(O)cc3)cc2-c2ccc(OC)cc2)cc1`: in the assay on NCI-H1299 [1], the half-maximal inhibitory concentration (IC50) worked out at 20.5 µM.
Still for that read-out and setting: the figure for `COc1ccc(Cn2cc(-c3ccc(O)cc3)c(-c3ccc(O)cc3)c2)cc1` is 37.3 µM.
For `COc1cc(Cn2cc(-c3ccc(O)c(O)c3)c(-c3ccc(O)c(O)c3)c2)cc(OC)c1OC`, the Activity result with NCI-H1299 [2] is “Dose-dependent effect”. Moreover, the inhibition entry (in [3]; in [4]; in the assay with NCI-H1299 [5]; in assay [6]; in the assay with NCI-H1299 [7]; in assay [9]) was “Dose-dependent effect” in each case. Besides, the concentration for half-maximal inhibition (IC50) in assay [8] worked out at 0.852 µM; with NCI-H1299 [1], 13.2 µM.
Compound `COc1ccc(-c2cn(Cc3ccc(O)c(O)c3)cc2-c2ccc(OC)c(OC)c2)cc1OC` registered an IC50 with NCI-H1299 [1] of 23.4 µM.
As for `COc1ccccc1Cn1cc(-c2ccc(O)c(O)c2)c(-c2ccc(O)c(O)c2)c1`, the IC50 in the assay with NCI-H1299 [1] is 8.6 µM.
On the same count and under the same terms, the figure for `Oc1ccc(-c2cn(Cc3ccccc3)cc2-c2ccc(O)cc2)cc1` is 26.9 µM; for `C=CCNC1=C2C[C@@H](C)C[C@H](OC)[C@H](O)[C@@H](C)/C=C(\C)[C@H](OC(N)=O)[C@@H](OC)/C=C\C=C(/C)C(=O)NC(=CC1=O)C2=O` [TANESPIMYCIN] it is 0.2 µM.
On the same count and under the same terms, the value for `COc1ccc(Cn2cc(-c3ccc(O)cc3)c(-c3ccc(O)cc3)c2)c(OC)c1OC` was 25.1 µM; that for `COc1ccccc1Cn1cc(-c2ccc(O)cc2)c(-c2ccc(O)cc2)c1` was 23.1 µM.
With `COc1ccc(-c2cn(Cc3ccc(O)c(O)c3)cc2-c2ccc(OC)cc2)cc1`, in the assay with NCI-H1299 [5], the inhibition result is “Dose-dependent effect”. Further, half-maximal inhibition in the assay on NCI-H1299 [1] (IC50) was put at 19.1 µM.
The compound `COc1cc(-c2cn(Cc3ccc(O)cc3)cc2-c2cc(OC)c(OC)c(OC)c2)cc(OC)c1OC` gave an IC50 with NCI-H1299 [1] of more than 100 µM.
The same measure, in the same setting: the figure for `COc1ccc(-c2cn(Cc3ccc(O)cc3)cc2-c2ccc(OC)c(OC)c2)cc1OC` is 30.6 µM.
In the assay on NCI-H1299 [1], `COc1cc(-c2cn(Cc3ccc(O)c(O)c3)cc2-c2cc(OC)c(OC)c(OC)c2)cc(OC)c1OC` had an IC50 of 29.2 µM.
In the case of `COc1ccc(Cn2cc(-c3ccc(O)cc3)c(-c3ccc(O)cc3)c2)cc1OC`, the inhibition result with NCI-H1299 [5] was “Dose-dependent effect”. Also, in the assay with NCI-H1299 [1], it took 29.2 µM to reach half-maximal inhibition (IC50).
